Test results published in PMC5010496 (Cancer research, 2016).

Columns and labels:
[1] = tested on: CAG myeloma cells; experiment: Caspase3/7-GLO apoptosis assay, CAG; format: cell-based, human
Outline: (§1)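 Myeloma cells in complete medium were pre-treated for 1 hr with JNK inhibitor or DMSO vehicle, then given or not given 30 μM test peptide, for 9 hr total. Caspase 3/7 activity was read by Caspase3/7-GLO luminescence and expressed as fold increase over vehicle alone (set to 1.0).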

[2] = tested on: MM.1R myeloma cells; experiment: Caspase3/7-GLO apoptosis assay, MM.1R; format: cell-based, human; settings: MM.1R cells
Outline: as §1

[3] = molecular target: IGF1R and αvβ5 integrin complex with Sdc1 (Homo sapiens, UniProt P06756+P08069+P18084); experiment: Immunoprecipitation of Sdc1 with competing SSTN peptides; format: binding
Outline: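 CAG cell lysates from suspension culture were immunoprecipitated with isotype-matched control mIgG1 or mAbs to Sdc1 (B-A38), αvβ5 integrin (P1F6) and/or IGF1R (JBW902), in the presence of test peptide (1 μM) or a variant peptide (1, 3 or 10 μM). Precipitates were probed for Sdc1, IGF1R and αvβ5 integrin.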

[4] = tested on: CAG, RPMI-8226, KMS-12, U266, MM.1R myeloma cells; experiment: Cell growth assay, human myeloma cells; format: cell-based; settings: three-day growth assay, relative to SSTNIGF1R
Outline: (§2)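 Myeloma cells (2.5 × 10^4/well) were grown in RPMI 1640 with 4 mM L-glutamine, 10% FBS and 0.05 mM β-mercaptoethanol; CAG cells also received 40 μg/mL Geneticin. Cells were grown with 30 μM test peptide or its variant for 3 days at 37 °C, 7.5% CO2. Cell number was read by CellTiter-GLO as % increase relative to untreated cells.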

[5] = tested on: HUVEC endothelial cells; experiment: Cell growth assay, HUVEC; format: cell-based, human; settings: 30 μM peptide, 3 days, Sdc1-positive HUVEC
Outline: (§3)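 Endothelial cells (1–2 × 10^3/well) were grown in complete medium with 30 μM test peptide or its variant for 3 days at 37 °C, 7.5% CO2. Cell number was read by CellTiter-GLO and expressed as % increase relative to untreated cells.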

[6] = tested on: HMEC-1 endothelial cells; experiment: Cell growth assay, HMEC-1; format: cell-based, human; settings: 30 μM peptide, 3 days
Outline: as §3

[7] = tested on: CAG myeloma xenografts; experiment: CAG myeloma xenograft growth and tumor angiogenesis in nude mice; format: in vivo, mouse; settings: Alzet pump 3.65 mg/kg/day, 4 weeks
[8] = tested on: P3X63Ag8 myeloma cells; experiment: Cell growth assay, mouse myeloma cells; format: cell-based; settings: 30 μM peptide, three-day treatment, complete medium
Outline: as §2

[9] = tested on: HUVEC(Sdc1−); experiment: Cell growth assay, HUVEC isolate lacking Sdc1; format: cell-based, human; settings: 30 μM peptide, 3 days
Outline: as §3

[10] = tested on: UM-SCC47, SCC25, MDA-MB-468, MDA-MB-231, MCF-7 and SKBr3 carcinoma cells; experiment: Cell growth assay, head and neck and breast carcinoma cell panel; format: cell-based, human; settings: 3, 10 or 30 μM peptide, 3 days
Outline: (§4)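 Adherent cells (1–2 × 10^3/well) were grown with 3, 10 or 30 μM test peptide for 3 days at 37 °C. Carcinoma lines were kept in DMEM with 4 mM L-glutamine, 10% FBS and penicillin/streptomycin; SCC lines also received 1 μg/mL hydrocortisone. Cell number was read by CellTiter-GLO as % increase relative to untreated cells.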

[11] = tested on: HaCaT keratinocytes; experiment: Cell growth assay, HaCaT; format: cell-based, human; settings: 3, 10 or 30 μM peptide, 3 days
Outline: as §4

[12] = tested on: MCF10A breast epithelial cells; experiment: Cell growth assay, MCF10A; format: cell-based, human; settings: 3, 10 or 30 μM peptide, 3 days
Outline: as §4

[13] = tested on: CAG cells; experiment: ApoTox-GLO viability/apoptosis and TUNEL assay in CAG cells; format: cell-based, human; settings: 24 hr
Outline: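 CAG cells (2.5 × 10^4/well) were grown in complete medium with 1–30 μM test peptide for 24 hr at 37 °C. Viability and caspase activation/apoptosis were read by ApoTox-GLO as % of untreated cells.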

[14] = tested on: ASK1; format: cell-based, human; settings: CAG and MM.1R cells, 10 μM
Outline: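 ASK1 or Sdc1 was immunoprecipitated from cell lysates (0.5–1.0 mg input per sample), with or without competing test peptide. Lysis buffer contained protease and phosphatase inhibitors. Blots were probed for co-precipitated ASK1 and Sdc1, total ASK1, and phospho-ASK1 (pThr838/Thr845, pSer83, pSer966/Ser967).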

[15] = tested on: CAG and MM.1R myeloma cells; experiment: Stress and apoptosis marker antibody array, myeloma cells; format: cell-based, human; settings: CAG and MM.1R cells, 30 μM, over 9 hr
[16] = tested on: HUVECs; experiment: Stress and apoptosis marker antibody array, HUVEC; format: cell-based, human; settings: 30 μM, 24 hr
[17] = tested on: MDA-MB-231 breast carcinoma cells; experiment: Stress and apoptosis marker antibody array, MDA-MB-231; format: cell-based, human; settings: MDA-MB-231, 30 μM, up to 24 hr; compared with HUVEC response
Outline: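 MDA-MB-231 cells in complete medium were treated with or without 30 μM test peptide for 1, 3, 9 or 24 hr. Whole-cell lysates from equal cell equivalents were run on a stress and apoptosis signalling antibody array. Relative fluorescence at 700 nm was read per target, in two separate experiments.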

[18] = Peptide stability in mouse serum; format: in vitro ADME; settings: data not shown
[19] = Peptide stability in bovine serum; format: in vitro ADME; settings: data not shown
[20] = 1 μM JNK-IN-8 with 30 μM SSTNIGF1R, 9 hr
[21] = 10 μM SP600125 with SSTNIGF1R, data not shown

Chain of IGF1R and αvβ5 integrin complex with Sdc1 (P08069 31-736 limits assumed): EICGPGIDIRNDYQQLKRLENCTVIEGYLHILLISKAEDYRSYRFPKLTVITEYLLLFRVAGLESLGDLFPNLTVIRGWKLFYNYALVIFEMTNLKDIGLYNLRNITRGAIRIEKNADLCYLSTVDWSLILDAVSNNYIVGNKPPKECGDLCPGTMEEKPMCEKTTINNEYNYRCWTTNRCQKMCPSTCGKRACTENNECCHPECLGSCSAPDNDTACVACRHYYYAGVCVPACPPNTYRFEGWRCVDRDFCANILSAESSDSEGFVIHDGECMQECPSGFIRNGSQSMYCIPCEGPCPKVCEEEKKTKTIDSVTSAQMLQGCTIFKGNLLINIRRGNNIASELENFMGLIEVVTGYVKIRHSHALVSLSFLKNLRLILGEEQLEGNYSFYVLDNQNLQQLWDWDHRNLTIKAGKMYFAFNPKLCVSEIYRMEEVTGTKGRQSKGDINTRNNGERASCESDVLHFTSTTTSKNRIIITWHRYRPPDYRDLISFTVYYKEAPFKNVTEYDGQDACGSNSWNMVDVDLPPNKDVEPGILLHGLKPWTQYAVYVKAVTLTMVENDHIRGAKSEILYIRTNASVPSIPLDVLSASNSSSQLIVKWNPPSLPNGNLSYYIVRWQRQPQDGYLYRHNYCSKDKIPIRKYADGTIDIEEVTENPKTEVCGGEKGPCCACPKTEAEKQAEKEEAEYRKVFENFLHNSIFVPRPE
Chain of IGF1R and αvβ5 integrin complex with Sdc1 (P08069 741-1367 limits assumed): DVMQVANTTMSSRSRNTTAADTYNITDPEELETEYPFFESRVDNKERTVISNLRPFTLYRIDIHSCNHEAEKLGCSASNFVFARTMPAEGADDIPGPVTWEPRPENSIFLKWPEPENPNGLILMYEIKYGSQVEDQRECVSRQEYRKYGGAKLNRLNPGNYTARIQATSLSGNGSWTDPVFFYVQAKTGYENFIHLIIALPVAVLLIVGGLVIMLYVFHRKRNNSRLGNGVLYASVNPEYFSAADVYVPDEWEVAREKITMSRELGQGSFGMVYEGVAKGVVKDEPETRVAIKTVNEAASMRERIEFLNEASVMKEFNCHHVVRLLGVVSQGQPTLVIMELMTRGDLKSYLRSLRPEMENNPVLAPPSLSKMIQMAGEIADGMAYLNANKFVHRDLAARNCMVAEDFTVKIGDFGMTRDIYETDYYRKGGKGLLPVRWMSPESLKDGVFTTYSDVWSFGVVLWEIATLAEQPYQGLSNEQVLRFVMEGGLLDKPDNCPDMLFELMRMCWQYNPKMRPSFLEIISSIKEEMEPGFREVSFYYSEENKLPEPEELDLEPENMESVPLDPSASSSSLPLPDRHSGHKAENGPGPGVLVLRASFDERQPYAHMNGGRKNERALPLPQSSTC
Chain of IGF1R and αvβ5 integrin complex with Sdc1 (P06756 31-889 limits assumed): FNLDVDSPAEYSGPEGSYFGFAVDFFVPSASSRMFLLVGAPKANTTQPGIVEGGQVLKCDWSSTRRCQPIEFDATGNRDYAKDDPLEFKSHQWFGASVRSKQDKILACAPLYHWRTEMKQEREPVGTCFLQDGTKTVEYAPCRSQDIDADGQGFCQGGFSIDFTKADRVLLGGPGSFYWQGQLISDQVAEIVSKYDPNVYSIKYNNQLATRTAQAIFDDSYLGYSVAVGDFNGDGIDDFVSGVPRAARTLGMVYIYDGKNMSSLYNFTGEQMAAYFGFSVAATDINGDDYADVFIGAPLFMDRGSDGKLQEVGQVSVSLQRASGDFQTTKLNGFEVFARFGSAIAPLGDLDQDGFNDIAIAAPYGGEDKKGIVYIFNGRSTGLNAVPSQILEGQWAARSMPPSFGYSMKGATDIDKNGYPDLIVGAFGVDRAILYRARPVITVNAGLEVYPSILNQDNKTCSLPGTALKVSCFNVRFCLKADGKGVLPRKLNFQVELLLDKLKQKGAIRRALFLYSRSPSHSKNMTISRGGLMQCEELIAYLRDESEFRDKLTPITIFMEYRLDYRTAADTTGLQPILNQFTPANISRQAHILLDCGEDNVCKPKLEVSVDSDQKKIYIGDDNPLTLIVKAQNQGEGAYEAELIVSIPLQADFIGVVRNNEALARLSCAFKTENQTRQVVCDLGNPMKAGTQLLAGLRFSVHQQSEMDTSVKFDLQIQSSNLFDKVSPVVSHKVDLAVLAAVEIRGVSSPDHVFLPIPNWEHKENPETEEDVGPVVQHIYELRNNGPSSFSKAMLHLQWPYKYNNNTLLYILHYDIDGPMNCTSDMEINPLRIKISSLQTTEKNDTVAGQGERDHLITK
Chain of IGF1R and αvβ5 integrin complex with Sdc1 (P06756 891-1048 limits assumed): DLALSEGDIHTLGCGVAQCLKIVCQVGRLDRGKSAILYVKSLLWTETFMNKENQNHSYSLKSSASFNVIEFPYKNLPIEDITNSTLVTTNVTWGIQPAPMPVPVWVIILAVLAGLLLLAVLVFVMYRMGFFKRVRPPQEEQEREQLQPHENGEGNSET
Chain of IGF1R and αvβ5 integrin complex with Sdc1 (P18084 24-799): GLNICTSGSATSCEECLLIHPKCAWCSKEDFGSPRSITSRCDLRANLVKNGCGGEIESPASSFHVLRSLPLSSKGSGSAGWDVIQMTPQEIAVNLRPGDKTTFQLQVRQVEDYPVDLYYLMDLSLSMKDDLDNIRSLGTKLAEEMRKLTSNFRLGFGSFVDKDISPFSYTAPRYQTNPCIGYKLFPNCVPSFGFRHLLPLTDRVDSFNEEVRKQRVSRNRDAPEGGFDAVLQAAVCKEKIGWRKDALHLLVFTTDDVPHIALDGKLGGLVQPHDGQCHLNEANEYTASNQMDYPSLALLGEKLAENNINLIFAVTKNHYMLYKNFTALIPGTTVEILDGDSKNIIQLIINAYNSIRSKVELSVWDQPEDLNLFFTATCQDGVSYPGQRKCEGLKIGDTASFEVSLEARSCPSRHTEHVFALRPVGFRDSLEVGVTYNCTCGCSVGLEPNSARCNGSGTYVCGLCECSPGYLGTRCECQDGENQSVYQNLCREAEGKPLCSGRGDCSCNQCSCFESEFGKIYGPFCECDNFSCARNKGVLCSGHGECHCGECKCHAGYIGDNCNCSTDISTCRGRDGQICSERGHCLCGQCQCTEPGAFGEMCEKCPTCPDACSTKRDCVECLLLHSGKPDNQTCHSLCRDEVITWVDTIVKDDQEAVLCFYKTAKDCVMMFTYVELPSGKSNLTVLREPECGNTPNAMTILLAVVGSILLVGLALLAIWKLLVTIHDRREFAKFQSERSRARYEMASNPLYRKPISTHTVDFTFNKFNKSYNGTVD

Cc1cc(NC(=O)c2cccc(NC(=O)/C=C/CN(C)C)c2)ccc1Nc1nccc(-c2cccnc2)n1 [JNK-IN-8]
block of SSTNIGF1R-induced caspase 3/7 activation [1, 20]: complete block | block of SSTNIGF1R-induced caspase 3/7 activation [2, 20]: complete block

Oc1c2ccccc2c2c3c(cccc13)N=N2 [SP600125]
block of SSTNIGF1R-induced caspase 3/7 activation [1, 21]: Near identical results | block of SSTNIGF1R-induced caspase 3/7 activation [2, 21]: Near identical results

SSTNIGF1R-T: truncated synstatin peptide comprising amino acids 94–119 of Sdc1 (AGEKPEEGEPVLHVEAEPGFTARDKE)
disruption of capture of IGF1R and αvβ5 integrin by Sdc1 ([3]; 1, 3 or 10 μM peptide, myeloma cell lysates): disrupts capture of IGF1R and αvβ5 integrin by Sdc1 | fold less effective than SSTNIGF1R at disrupting IGF1R capture by Sdc1 ([3]; myeloma cells, relative to SSTNIGF1R): 3–10 fold | fold less effective than SSTNIGF1R at causing myeloma cell loss [4]: 3–10 fold | growth of HUVEC endothelial cells [5]: without effect | growth of HMEC-1 endothelial cells [6]: without effect | effect on tumor angiogenesis ([7]; MECA-32 staining intensity): no significant effect

SSTNIGF1R: peptide that inhibits IGF1R capture by Sdc1; comprised of amino acids 92–119 in mouse Sdc1 (LPAGEKPEEGEPVLHVEAEPGFTARDKE)
growth of mouse myeloma cells [8]: significantly reduced | growth of HUVEC endothelial cells [5]: inhibits the growth | growth of HMEC-1 endothelial cells [6]: inhibits the growth | growth of HUVEC isolate lacking Sdc1 [9]: insensitive | growth of head and neck and breast carcinoma cells [10]: reduced growth | growth of non-transformed HaCaT keratinocytes [11]: unaffected | growth of non-transformed MCF10A breast epithelial cells [12]: unaffected | apoptosis by TUNEL assay ([13]; 30 μM): DNA fragmentation | apoptosis: caspase activation (ApoTox-GLO) ([13]; 1–30 μM): executioner caspase activation | cell viability (ApoTox-GLO) ([13]; 1–30 μM): significant loss of viability | increase in caspase 3/7 activity relative to vehicle ([1]; 30 μM SSTNIGF1R alone, 9 hr): ~5 fold | co-immunoprecipitation of ASK1 with Sdc1 [14]: prevented | apoptosis markers (antibody array) [15]: increased phosphorylation of p53 (Ser15), activation of JNK and activation of caspase-3 | apoptosis markers (antibody array) [16]: Activation of the JNK pathway and caspase-3, and a reduction in levels of IkBα | apoptosis markers (antibody array) [17]: almost identical apoptotic response | activity retained after incubation in mouse serum [18]: retains full activity | activity retained after incubation in bovine serum [19]: retains full activity | reduction of blood vessel density in residual tumors ([7]; MECA-32 staining intensity): over 90% | tumors eradicated ([7]; nude mice, CAG tumors, 8 tumors per cohort): 3 of the 8
